≈ marks a conversion by molar mass, not a printed value. *1 amine or outer side, *2 acyl side, *3 side chain or, on linkers, in order; H or OH if unused. Where a SMILES comes first, the peptide text is derived from it. [ ]: non-standard residue; d: D form. The star is where a group is joined. X4 = O=C([C@H](Cc1ccc(N(Cc2ccccc2)Cc2ccccc2)cc1)N[*:1])[*:2]; Phe(4-NO2) = N[C@@H](Cc1ccc([N+](=O)[O-])cc1)C(=O)O; X3 = O=C([C@H](Cc1ccc(NCc2ccccc2)cc1)N[*:1])[*:2]; Diphenylacetyl = O=C(C(c1ccccc1)c1ccccc1)*; X5 = O=C(C(c1ccccc1)(c1ccccc1)c1ccccc1)*; Phe(4-NH2) = Nc1ccc(C[C@H](N)C(=O)O)cc1; X1 = O=C(C1C2CC3CC(C2)CC1C3)*; Isobutyryl = CC(C)C(=O)*; Orn = NCCC[C@H](N)C(=O)O; Propionyl = CCC(=O)*
Tests used:
Pseudomonas aeruginosa [1] = assay: Antibacterial activity against Pseudomonas aeruginosa ATCC 19582 after 24 to 96 hrs by well microplate assay; format: functional
In short: (§1)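 Strains were kept at -70 °C, grown at 30 °C on sheep-blood Columbia agar, and suspended in saline to OD595 0.1, then diluted 10×. Inoculum was added at 2 µL per 100 µL Nutrient Broth with yeast extract (2 g/400 mL). Peptide stocks were 4 g/L in ethanol, diluted to 1000 mg/L in water, then twofold in broth (64–1 mg/L). Plates were held at 30 °C for 24–96 h. MIC was the lowest concentration inhibiting growth.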

Staphylococcus aureus [2] = assay: Antibacterial activity against Staphylococcus aureus 7388 after 24 to 96 hrs by well microplate assay; format: functional; in short: as §1
Streptococcus mitis [3] = assay: Antibacterial activity against Streptococcus mitis BMS after 24 to 96 hrs by well microplate assay; format: functional; in short: as §1
Pseudomonas aeruginosa [4] = assay: Antibacterial activity against Pseudomonas aeruginosa AK1 after 24 to 96 hrs by well microplate assay; format: functional; in short: as §1
[5] = Cytotoxicity against human erythrocytes assessed as hemolysis at 1.5 mM after 4 hrs by twofold dilution assay; format: cell-based; conditions: erythrocyte, 1500 µM
Staphylococcus aureus [6] = assay: Antibacterial activity against Staphylococcus aureus 7323 after 24 to 96 hrs by well microplate assay; format: functional; in short: as §1
Streptococcus mitis [7] = assay: Antibacterial activity against Streptococcus mitis ATCC 33399 after 24 to 96 hrs by well microplate assay; format: functional; in short: as §1
Escherichia coli = assay: Antibacterial activity against Escherichia coli ATCC 25922 after 24 to 96 hrs by well microplate assay; format: functional; in short: as §1
Enterococcus faecalis = assay: Antibacterial activity against Enterococcus faecalis 1131 after 24 to 96 hrs by well microplate assay; format: functional; in short: as §1
[8] = test system: coagulase-negative Staphylococcus; assay: Antibacterial activity against coagulase-negative Staphylococcus CNS 5115 after 24 to 96 hrs by well microplate assay
[9] = test system: coagulase-negative Staphylococcus; assay: Antibacterial activity against coagulase-negative Staphylococcus CNS 5277 after 24 to 96 hrs by well microplate assay
[10] = test system: coagulase-negative Staphylococcus; assay: Antibacterial activity against coagulase-negative Staphylococcus CNS 7368 after 24 to 96 hrs by well microplate assay

Row | Structure (SMILES) | MIC (Pseudomonas aeruginosa [1]) [µg/mL] | MIC (Staphylococcus aureus [2]) [µg/mL] | MIC (Streptococcus mitis [3]) [µg/mL] | MIC (Pseudomonas aeruginosa [4]) [µg/mL] | Activity [5] | MIC (Staphylococcus aureus [6]) [µg/mL] | MIC (Streptococcus mitis [7]) [µg/mL] | MIC (Escherichia coli) [µg/mL] | MIC (Enterococcus faecalis) [µg/mL] | MIC [8] [µg/mL] | MIC [9] [µg/mL] | MIC [10] [µg/mL]
1 | CC(=O)Nc1ccc(C[C@@H]2NC(=O)[C@H](CC(C)C)NC(=O)[C@H](CCCN)NC(=O)[C@H](C(C)C)NC(=O)[C@@H]3CCCN3C(=O)[C@H](Cc3ccccc3)NC(=O)[C@H](CC(C)C)NC(=O)[C@H](CCCN)NC(=O)[C@H](C(C)C)NC(=O)[C@@H]3CCCN3C2=O)cc1 (cyclo(FPV[Orn]L[Phe(4-NH2)](Ac)PV[Orn]L)) | > 64 | 16 (≈ 13.3 µM) | 8 (≈ 6.67 µM) | > 64 | Non-toxic | 64 (≈ 53.4 µM) | 16 (≈ 13.3 µM) | 64 (≈ 53.4 µM) | 64 (≈ 53.4 µM) | 32 (≈ 26.7 µM) | 16 (≈ 13.3 µM) | 32 (≈ 26.7 µM)
2 | CC(C)C[C@@H]1NC(=O)[C@H](CCCN)NC(=O)[C@H](C(C)C)NC(=O)[C@@H]2CCCN2C(=O)[C@H](Cc2ccccc2)NC(=O)[C@H](CC(C)C)NC(=O)[C@H](CCCN)NC(=O)[C@H](C(C)C)NC(=O)[C@@H]2CCCN2C(=O)[C@H](Cc2ccc(NC(=O)C(c3ccccc3)c3ccccc3)cc2)NC1=O (cyclo(FPV[Orn]L[Phe(4-NH2)](Diphenylacetyl)PV[Orn]L)) | > 64 | 32 (≈ 23.7 µM) | 16 (≈ 11.8 µM) | > 64 |  | 16 (≈ 11.8 µM) | > 64 | > 64 | 16 (≈ 11.8 µM) | > 64 | 64 (≈ 47.4 µM) | 8 (≈ 5.92 µM)
3 | CC(C)C[C@@H]1NC(=O)[C@H](CCCN)NC(=O)[C@H](C(C)C)NC(=O)[C@@H]2CCCN2C(=O)[C@H](Cc2ccccc2)NC(=O)[C@H](CC(C)C)NC(=O)[C@H](CCCN)NC(=O)[C@H](C(C)C)NC(=O)[C@@H]2CCCN2C(=O)[C@H](Cc2ccc(NC(=O)C(C)C)cc2)NC1=O (cyclo(FPV[Orn]L[Phe(4-NH2)](Isobutyryl)PV[Orn]L)) | > 64 | 16 (≈ 13 µM) | 8 (≈ 6.52 µM) | > 64 |  | 32 (≈ 26.1 µM) | 32 (≈ 26.1 µM) | 32 (≈ 26.1 µM) | 16 (≈ 13 µM) | 16 (≈ 13 µM) | 16 (≈ 13 µM) | 16 (≈ 13 µM)
4 | CCC(=O)Nc1ccc(C[C@@H]2NC(=O)[C@H](CC(C)C)NC(=O)[C@H](CCCN)NC(=O)[C@H](C(C)C)NC(=O)[C@@H]3CCCN3C(=O)[C@H](Cc3ccccc3)NC(=O)[C@H](CC(C)C)NC(=O)[C@H](CCCN)NC(=O)[C@H](C(C)C)NC(=O)[C@@H]3CCCN3C2=O)cc1 (cyclo(FPV[Orn]L[Phe(4-NH2)](Propionyl)PV[Orn]L)) | > 64 | 16 (≈ 13.2 µM) | 8 (≈ 6.6 µM) | > 64 |  | 32 (≈ 26.4 µM) | 16 (≈ 13.2 µM) | 64 (≈ 52.8 µM) | 32 (≈ 26.4 µM) | 16 (≈ 13.2 µM) | 8 (≈ 6.6 µM) | 8 (≈ 6.6 µM)
5 | CC(C)C[C@@H]1NC(=O)[C@H](CCCN)NC(=O)[C@H](C(C)C)NC(=O)[C@@H]2CCCN2C(=O)[C@H](Cc2ccccc2)NC(=O)[C@H](CC(C)C)NC(=O)[C@H](CCCN)NC(=O)[C@H](C(C)C)NC(=O)[C@@H]2CCCN2C(=O)[C@H](Cc2ccc(NC(=O)C3C4CC5CC(C4)CC3C5)cc2)NC1=O (some centres not stated) (cyclo(FPV[Orn]L[Phe(4-NH2)](X1)PV[Orn]L)) | > 64 | 8 (≈ 6.07 µM) | 8 (≈ 6.07 µM) | > 64 | Non-toxic | 8 (≈ 6.07 µM) | 16 (≈ 12.1 µM) | > 64 | 64 (≈ 48.5 µM) | 8 (≈ 6.07 µM) | 16 (≈ 12.1 µM) | 8 (≈ 6.07 µM)
6 | CC(C)C[C@@H]1NC(=O)[C@H](CCCN)NC(=O)[C@H](C(C)C)NC(=O)[C@@H]2CCCN2C(=O)[C@H](Cc2ccccc2)NC(=O)[C@H](CC(C)C)NC(=O)[C@H](CCCN)NC(=O)[C@H](C(C)C)NC(=O)[C@@H]2CCCN2C(=O)[C@H](Cc2ccc(NC(=O)C(c3ccccc3)(c3ccccc3)c3ccccc3)cc2)NC1=O (cyclo(FPV[Orn]L[Phe(4-NH2)](X5)PV[Orn]L)) | > 64 | > 64 | 64 (≈ 44.9 µM) | > 64 |  | > 64 | > 64 | > 64 | > 64 | > 64 | > 64 | > 64
7 | CC(C)C[C@@H]1NC(=O)[C@H](CCCN)NC(=O)[C@H](C(C)C)NC(=O)[C@@H]2CCCN2C(=O)[C@H](Cc2ccccc2)NC(=O)[C@H](CC(C)C)NC(=O)[C@H](CCCN)NC(=O)[C@H](C(C)C)NC(=O)[C@@H]2CCCN2C(=O)[C@H](Cc2ccc(N)cc2)NC1=O (cyclo(FPV[Orn]L[Phe(4-NH2)]PV[Orn]L)) | > 64 | 16 (≈ 13.8 µM) | 8 (≈ 6.92 µM) | > 64 |  | 32 (≈ 27.7 µM) | 32 (≈ 27.7 µM) | 64 (≈ 55.3 µM) | 64 (≈ 55.3 µM) | 32 (≈ 27.7 µM) | 16 (≈ 13.8 µM) | 16 (≈ 13.8 µM)
8 | CC(C)C[C@@H]1NC(=O)[C@H](CCCN)NC(=O)[C@H](C(C)C)NC(=O)[C@@H]2CCCN2C(=O)[C@H](Cc2ccccc2)NC(=O)[C@H](CC(C)C)NC(=O)[C@H](CCCN)NC(=O)[C@H](C(C)C)NC(=O)[C@@H]2CCCN2C(=O)[C@H](Cc2ccc([N+](=O)[O-])cc2)NC1=O (cyclo(FPV[Orn]L[Phe(4-NO2)]PV[Orn]L)) | > 64 | 16 (≈ 13.5 µM) | 32 (≈ 27 µM) | > 64 |  | 16 (≈ 13.5 µM) | 32 (≈ 27 µM) | 64 (≈ 53.9 µM) | 32 (≈ 27 µM) | 16 (≈ 13.5 µM) | 16 (≈ 13.5 µM) | 16 (≈ 13.5 µM)
9 | CC(C)C[C@@H]1NC(=O)[C@H](CCCN)NC(=O)[C@H](C(C)C)NC(=O)[C@@H]2CCCN2C(=O)[C@H](Cc2ccccc2)NC(=O)[C@H](CC(C)C)NC(=O)[C@H](CCCN)NC(=O)[C@H](C(C)C)NC(=O)[C@@H]2CCCN2C(=O)[C@H](Cc2ccc(NCc3ccccc3)cc2)NC1=O (cyclo(FPV[Orn]L[X3]PV[Orn]L)) | > 64 | 64 (≈ 51.3 µM) | 64 (≈ 51.3 µM) | > 64 |  | > 64 | 64 (≈ 51.3 µM) | > 64 | > 64 | > 64 | 64 (≈ 51.3 µM) | 64 (≈ 51.3 µM)
10 | CC(C)C[C@@H]1NC(=O)[C@H](CCCN)NC(=O)[C@H](C(C)C)NC(=O)[C@@H]2CCCN2C(=O)[C@H](Cc2ccccc2)NC(=O)[C@H](CC(C)C)NC(=O)[C@H](CCCN)NC(=O)[C@H](C(C)C)NC(=O)[C@@H]2CCCN2C(=O)[C@H](Cc2ccc(N(Cc3ccccc3)Cc3ccccc3)cc2)NC1=O (cyclo(FPV[Orn]L[X4]PV[Orn]L)) | > 64 | > 64 | 64 (≈ 47.9 µM) | > 64 |  | > 64 | 64 (≈ 47.9 µM) | > 64 | > 64 | > 64 | 64 (≈ 47.9 µM) | 64 (≈ 47.9 µM)

Reference: ChEMBL document CHEMBL1152538, “Synthesis and biological evaluation of asymmetric gramicidin S analogues containing modified D-phenylalanine residues” (Bioorg Med Chem, 2009)
